Assay results from ChEMBL document CHEMBL1125645, “Specific bradycardic agents. 2. Heteroaromatic modifications in the side chain of specific bradycardic benzazepinones: chemistry, pharmacology, and structure-activity relationships” (1991).

Experiments:
[1] = tested on: Rattus norvegicus; assay: Hypotensive activity was evaluated in an anesthetized rat model as percent mean aortic blood pressure(mm hg) reduction 5 min after iv injection of 5 mg/kg; type: functional, Artery
Summary of the method: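 In pentobarbital-anesthetized (50 mg/kg ip), artificially ventilated male Chbb:THOM rats (200-250 g), mean aortic pressure was measured through a carotid artery cannula connected to an electromechanical transducer. Readings were taken before and 5 min after 5 mg/kg iv. Values are % change from baseline, ± SEM.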

[2] = tested on: Rattus norvegicus; assay: Bradycardic activity was evaluated in an anesthetized rat model as percent heart rate(beats/min) reduction 5 min after iv injection of 5 mg/kg; type: functional
Summary of the method: (§1)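 Male Chbb:THOM rats, 200-250 g, anesthetized with pentobarbital sodium 50 mg/kg ip, with the trachea cannulated and artificial respiration given. Heart rate was recorded continuously by an ECG-triggered beat-to-beat tachograph before and at 5 and 20 min after a single iv injection of 5 mg/kg. Values are % change from pre-dose, reported ± SEM.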

[3] = species: Rattus norvegicus; assay: Ratio of heart rate reduction to mean arterial blood pressure reduction; type: functional
Summary of the method: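 Selectivity parameter S: the % heart-rate reduction divided by the % mean arterial pressure reduction, both read 5 min after 5 mg/kg iv in anesthetized, ventilated male Chbb:THOM rats. Heart rate came from an ECG-triggered tachograph and pressure from a carotid cannula.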

[4] = species: Rattus norvegicus; assay: Delta HR ratio measured as the ratio of delta HR(20 min)/delta HR (5 min); type: functional
Summary of the method: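 Duration-of-action index: the % heart-rate reduction at 20 min divided by that at 5 min after 5 mg/kg iv. Rats were male Chbb:THOM, pentobarbital-anesthetized and ventilated, with heart rate taken from an ECG-triggered tachograph.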

[5] = tested on: Rattus norvegicus; assay: Bradycardic activity was evaluated in an anesthetized rat model as percent heart rate(beats/min) reduction 20 min after iv injection of 5 mg/kg; type: functional; summary of the method: as §1

SMILES	Delta MAP [1] [%]	Delta HR [2] [%]	Selectivity [3]	Ratio [4]	Delta HR [5] [%]
COc1cc2c(cc1OC)CC(=O)N(CCCN(C)CCCc1c[nH]c3ccccc13)CC2	-34	-62	1.8	0.76	-47
COc1cc2c(cc1OC)CC(=O)N(CCCN(C)CCc1cc3ccccc3o1)CC2	-39	-67	1.7	0.67	-45
COc1ccc(CCN(C)CCCN2CCc3cc(OC)c(OC)cc3CC2=O)cc1OC [ZATEBRADINE]	-21	-56	2.6	0.83	-46
COc1cc2c(cc1OC)CC(=O)N(CCCN(C)CCc1csc3ccc(Br)cc13)CC2	-41	-50	1.2	0.34	-17
COc1cc2c(cc1OC)CC(=O)N(CCCN(C)CCCCc1cccs1)CC2	-2	-61	2.3	0.39	-24
COc1ccc2[nH]cc(CCN(C)CCCN3CCc4cc(OC)c(OC)cc4CC3=O)c2c1	-18	-32	1.8	0.92	-29
COc1cc2c(cc1OC)CC(=O)N(CCCN(C)Cc1csc3ccccc13)CC2	-27	-18	0.66	0.4	-7
COc1cc2c(cc1OC)CC(=O)N(CCCN(C)CCc1cc(C)sc1C)CC2	-36	-61	1.7	0.65	-40
COc1cc2c(cc1OC)CC(=O)N(CCCN(C)CCc1coc3cccc(OC)c13)CC2	-8	-31	3.9	0.45	-14
COc1cc2c(cc1OC)CC(=O)N(CCCN(C)CCc1ccco1)CC2	-52	-12	0.23	0.92	-11
COc1cc2c(cc1OC)CC(=O)N(CCCN(C)CCc1csc3ccccc13)CC2	-55	-66	1.2	0.78	-51
COc1cc2c(cc1OC)CC(=O)N(CCCN(C)CCc1c[nH]c3ccc(OCc4ccccc4)cc13)CC2	-45	-49	1.1	0.93	-46
COc1cc2c(cc1OC)CC(=O)N(CCCN(C)CCCCCCc1cccs1)CC2	-26	-53	2	0.4	-21
COc1cc2c(cc1OC)CC(=O)N(CCCN(C)CCc1csc3cc(O)ccc13)CC2	-29	-50	1.7	0.74	-37
COc1cc2c(cc1OC)CC(=O)N(CCCN(C)CCc1c[nH]c3ccc(Br)cc13)CC2	-34	-33	0.98	0.82	-27
COc1cc2c(cc1OC)CC(=O)N(CCCN(C)CCc1c[nH]c3ccc(O)cc13)CC2	-27	-49	1.8	0.49	-24

SMILES	Delta MAP [1] [%]	Delta HR [2] [%]	Selectivity [3]	Ratio [4]	Delta HR [5] [%]
COc1cc2c(cc1OC)CC(=O)N(CCCN(C)CCc1csc3cc(OC)c(OC)cc13)CC2	-17	-24	1.4	0.71	-17
COc1cc2c(cc1OC)CC(=O)N(CCCN(C)CCc1cn(C)c3ccccc13)CC2	-22	-50	2.3	0.74	-37
COc1cc2c(cc1OC)CC(=O)N(CCCN(C)CCCc1cccs1)CC2	-20	-40	2	0.48	-19
COc1cc2c(cc1OC)CC(=O)N(CCCN(C)CCc1csc3ccc(C)cc13)CC2	-36	-51	1.4	0.75	-38
COc1cc2c(cc1OC)CC(=O)N(CCCN(C)CCc1cccs1)CC2	-34	-28	0.82	0.56	-16
COc1cc2c(cc1OC)CC(=O)N(CCCN(C)CCc1csc3c1CCCC3)CC2	-43	-69	1.6	0.8	-55
COc1cc2c(cc1OC)CC(=O)N(CCCN(C)CCc1csc3cc(OS(C)(=O)=O)ccc13)CC2	-21	-50	2.4	0.8	-40
COc1cc2c(cc1OC)CC(=O)N(CCCN(C)CCCCCc1cccs1)CC2	-15	-68	4.4	0.53	-36
COc1cc2c(cc1OC)CC(=O)N(CCCN(C)CCCc1ccco1)CC2	-61	-19	0.31	0.95	-18
COc1cc2c(cc1OC)CC(=O)N(CCCN(C)CCc1cccn1C)CC2	-18	-30	1.7	0.59	-18
COc1cc2c(cc1OC)CC(=O)N(CCCN(C)CCc1csc3cccc(OC)c13)CC2	-21	-34	1.6	0.72	-24
COc1cc2c(cc1OC)CC(=O)N(CCCN(C)CCc1cccnc1)CC2	-11	-12	1.1	1.5	-18
COc1cc2c(cc1OC)CC(=O)N(CCCN(C)CCc1c[nH]c3ccccc13)CC2	-23	-50	2.2	0.73	-36
COc1ccc2c(CCN(C)CCCN3CCc4cc(OC)c(OC)cc4CC3=O)coc2c1	-35	-59	1.7	0.58	-34
COc1cc2c(cc1OC)CC(=O)N(CCCN(C)CCc1coc3ccccc13)CC2	-39	-54	1.4	0.72	-39
COc1cc2c(cc1OC)CC(=O)N(CCCN(C)CCCc1csc3ccccc13)CC2	-46	-65	1.4	0.69	-45
